# Calls of active or inactive are those of the source. The calls are words filed in the database; no cut-off is given here.
# Tests used:
# [1] = test system: Staphylococcus aureus; test: Growth inhibition of Staphylococcus aureus ATCC 49775 after 16 to 20 hrs by microbroth dilution method relative to control; assay type: functional; parameters: concentration or dose not given beside the values
# How it was run: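 S. aureus ATCC 49775 cultured with compound; growth read spectrophotometrically at 600 nm 20 h post-treatment. Activity called where culture optical density fell by >40% relative to nontreated controls.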
# [2] = molecular target: T1, Biotin--protein ligase (Homo sapiens, UniProt P50747); test: Inhibition of human biotin protein ligase assessed as reduction in 3H-biotin incorporation into pyruvate carboxylase biotin domain after 10 mins by liquid scintillation counting analysis
# T1 sequence (P50747 whole entry): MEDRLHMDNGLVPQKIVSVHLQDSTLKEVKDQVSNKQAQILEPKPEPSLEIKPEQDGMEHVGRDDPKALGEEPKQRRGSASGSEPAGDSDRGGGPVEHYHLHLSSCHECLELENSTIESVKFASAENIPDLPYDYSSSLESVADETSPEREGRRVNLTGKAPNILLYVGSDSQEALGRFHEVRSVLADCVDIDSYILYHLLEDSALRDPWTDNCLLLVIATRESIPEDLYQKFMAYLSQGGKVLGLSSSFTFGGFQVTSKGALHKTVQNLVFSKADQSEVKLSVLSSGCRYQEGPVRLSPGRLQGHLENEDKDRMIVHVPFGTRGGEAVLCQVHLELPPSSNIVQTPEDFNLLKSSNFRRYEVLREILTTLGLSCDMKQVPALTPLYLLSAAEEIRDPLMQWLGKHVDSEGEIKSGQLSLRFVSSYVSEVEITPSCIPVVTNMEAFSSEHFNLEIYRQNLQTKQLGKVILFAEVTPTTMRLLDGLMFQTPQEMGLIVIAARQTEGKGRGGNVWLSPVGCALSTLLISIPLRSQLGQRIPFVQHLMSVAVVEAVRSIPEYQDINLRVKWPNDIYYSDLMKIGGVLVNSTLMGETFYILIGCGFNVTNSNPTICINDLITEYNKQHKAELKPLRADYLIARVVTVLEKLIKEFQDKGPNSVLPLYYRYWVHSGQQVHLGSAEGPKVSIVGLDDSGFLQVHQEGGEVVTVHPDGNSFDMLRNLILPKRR
# How it was run: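 Recombinant human BPL; radiolabeled biotin transfer onto an acceptor protein measured with 100 μM compound included in the assay medium.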
# [3] = Inhibition of Staphylococcus aureus biotin protein ligase assessed as reduction in 3H-biotin incorporation into Staphylococcus aureus pyruvate carboxylase biotin domain after 10 mins by liquid scintillation counting analysis
# How it was run: (§1)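 Recombinant S. aureus BPL; enzymatic incorporation of radiolabeled biotin onto an acceptor protein measured across varying inhibitor concentrations to give IC50. Ki calculated from IC50 assuming competitive inhibition versus biotin, using the known KM for biotin.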
# [4] = test system: Staphylococcus aureus; test: Growth inhibition of Staphylococcus aureus RN4220 harboring pCN51 at 16 ug/ml measured every 30 mins for 16 hrs; assay type: functional
# How it was run: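 Cultures grown in medium with 16 μg/mL compound for 16 h; optical density read every 30 min and compared with nontreated controls. Part of a target-overexpression test of the BPL mechanism.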
# [5] = Selectivity ratio of Ki for Staphylococcus aureus C-terminal His6-tagged biotin protein ligase to Ki for human C-terminal His6-tagged biotin protein ligase
# How it was run: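 Recombinant S. aureus and human BPLs; enzymatic incorporation of radiolabeled biotin onto an acceptor protein measured across varying compound concentrations. IC50 converted to Ki assuming competition with biotin, using the known biotin KM. Human enzyme tested with 100 μM compound in the assay.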
# [6] = Inhibition of Staphylococcus aureus C-terminal His6-tagged biotin protein ligase assessed as reduction in 3H-biotin incorporation into biotin domain of substrate; how it was run: as §1
# [7] = Cytotoxicity against human HepG2 cells assessed as decrease in cell viability at 40 ug/ml after 24 to 48 hrs by WST-1 assay; assay type: toxicity, cell-based
# How it was run: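 Cultured HepG2 cells (ATCC HB-8065) exposed to compound at a single concentration of 40 μg/mL to assess cytotoxicity.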
Ki [2] [µM],SMILES,growth inhibition (GI) [1] [%],Ki [3] [nM],growth inhibition (GI) [4],Ratio Ki [5],Ki [6] [nM],Activity [7] [µg/mL]
> 16,O=C1N[C@H]2[C@H](CS[C@H]2CCCCCc2cn(Cc3ccccc3Br)nn2)N1,>40,960,,,,
,Cc1ccc2oc(=O)n(CCCCn3cc(CCCCC[C@@H]4SC[C@@H]5NC(=O)N[C@@H]54)nn3)c2c1,,,,> 1000,90,
> 16,O=C1N[C@H]2[C@H](CS[C@H]2CCCCCc2cn(Cc3ccc(O)cc3)nn2)N1,,1590,,,,
> 16,Cc1ccc(Cn2cc(CCCCC[C@@H]3SC[C@@H]4NC(=O)N[C@@H]43)nn2)cc1,,> 10000,,,,
> 16,Nc1ccc(Cn2cc(CCCCC[C@@H]3SC[C@@H]4NC(=O)N[C@@H]43)nn2)cc1,,> 10000,,,,
> 16,CC(C)(C)c1ccc(Cn2cc(CCCCC[C@@H]3SC[C@@H]4NC(=O)N[C@@H]43)nn2)cc1,>40,1100,,,,
> 16,COc1ccc(Cn2cc(CCCCC[C@@H]3SC[C@@H]4NC(=O)N[C@@H]43)nn2)cc1,,> 10000,,,,
> 16,O=C1N[C@H]2[C@H](CS[C@H]2CCCCCc2cn(Cc3cccc(C(F)(F)F)c3)nn2)N1,,> 10000,,,,
> 16,Nc1cccc(Cn2cc(CCCCC[C@@H]3SC[C@@H]4NC(=O)N[C@@H]43)nn2)c1,,> 10000,,,,
> 16,O=C1N[C@H]2[C@H](CS[C@H]2CCCCCc2cn(Cc3ccc(C(=O)O)cc3)nn2)N1,,670,,,,
> 16,O=C1N[C@H]2[C@H](CS[C@H]2CCCCCc2cn(Cc3ccc(I)cc3)nn2)N1,>40,560,,,,
> 16,O=C1N[C@H]2[C@H](CS[C@H]2CCCCCc2cn(Cc3ccccc3Cl)nn2)N1,,> 10000,,,,
> 16,COc1ccccc1Cn1cc(CCCCC[C@@H]2SC[C@@H]3NC(=O)N[C@@H]32)nn1,,530,,,,
> 16,O=C1N[C@H]2[C@H](CS[C@H]2CCCCCc2cn(Cc3ccccc3O)nn2)N1,,> 10000,,,,
> 16,O=C1N[C@H]2[C@H](CS[C@H]2CCCCCc2cn(Cc3ccc(F)c(F)c3)nn2)N1,,> 10000,,,,
> 16,O=C1N[C@H]2[C@H](CS[C@H]2CCCCCc2cn(Cc3ccccc3F)nn2)N1,,> 10000,,,,
> 16,O=C1N[C@H]2[C@H](CS[C@H]2CCCCCc2cn(Cc3cccc(Cl)c3)nn2)N1,>40,390,,,,> 40
> 16,COc1cccc(Cn2cc(CCCCC[C@@H]3SC[C@@H]4NC(=O)N[C@@H]43)nn2)c1,,1100,,,,
> 16,O=C1N[C@H]2[C@H](CS[C@H]2CCCCCc2cn(Cc3ccc(Cl)cc3)nn2)N1,>40,1100,,,,> 40
> 16,O=C1N[C@H]2[C@H](CS[C@H]2CCCCCc2cn(Cc3cccc(O)c3)nn2)N1,,> 10000,,,,
> 16,O=C1N[C@H]2[C@H](CS[C@H]2CCCCCc2cn(Cc3cccc(I)c3)nn2)N1,,> 10000,,,,
> 16,O=C1N[C@H]2[C@H](CS[C@H]2CCCCCc2cn(Cc3ccc(F)cc3)nn2)N1,>40,600,,,,> 40
> 16,O=C1N[C@H]2[C@H](CS[C@H]2CCCCCc2cn(Cc3ccc(C(F)(F)F)cc3)nn2)N1,,> 10000,,,,
> 16,Cc1cccc(Cn2cc(CCCCC[C@@H]3SC[C@@H]4NC(=O)N[C@@H]43)nn2)c1,>40,710,,,,

SMILES,Ki [2] [µM],growth inhibition (GI) [1] [%],Ki [3] [nM],growth inhibition (GI) [4],Ratio Ki [5],Ki [6] [nM],Activity [7] [µg/mL]
Nc1ccccc1Cn1cc(CCCCC[C@@H]2SC[C@@H]3NC(=O)N[C@@H]32)nn1,> 16,>40,1480,Active,,,
O=C1N[C@H]2[C@H](CS[C@H]2CCCCCc2cn(Cc3cccc(F)c3)nn2)N1,> 16,>40,280,Active,,,> 40
